Tests used:
[1] = Cytotoxicity against human HepG2 cells supplemented with fresh medium containing compound every 3 days for 9 days measured post-last dose by MTT assay; assay type: cell-based
How it was run: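 HepG2 cells were exposed to compound for 3 or 9 days and viability was read by MTT assay. CC50 is the concentration causing 50% cytotoxicity. Results are mean ± SD of three experiments.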

[2] = tested on: Hepatitis B virus; assay: Antiviral activity against Hepatitis B virus infected in human HepG2.2.15 cells assessed as inhibition of HBsAg secretion at 20 uM supplemented with fresh medium containing compound every 3 days for 6 days and measured on day 9 by ELISA relative to control; assay type: functional
How it was run: (§1)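 HepG2.2.15 cells were exposed to compound for up to 9 days. The initial screen used 20 µM for 9 days, with lamivudine (20 µM) as positive control. Follow-up used 10, 20 or 40 µM sampled at days 3, 6 and 9. HBsAg and HBeAg were quantified in culture supernatant by ELISA and compared with a no-drug control. Results are mean ± SD of three experiments.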

[3] = tested on: Hepatitis B virus; assay: Antiviral activity against Hepatitis B virus infected in human HepG2.2.15 cells assessed as inhibition of HBeAg secretion at 20 uM supplemented with fresh medium containing compound every 3 days for 6 days and measured on day 9 by ELISA relative to control; assay type: functional; how it was run: as §1
[4] = tested on: Hepatitis B virus; assay: (§2) Antiviral activity against lamivudine-resistant Hepatitis B virus harboring L180M/M204V mutant infected in human HepG2.2.15 cells assessed as inhibition of intracellular HBV DNA replication at 20 uM supplemented with fresh medium containing compound every 3 days for 9 days measured post-last dose by FQ-PCR analysis relative to control; assay type: functional
How it was run: (§3)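 Lamivudine-resistant cell line transfected with the L180M/M204V mutant, exposed to 10, 20 or 40 µM for 3, 6 or 9 days. Intracellular and extracellular HBV DNA levels measured.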

[5] = tested on: Hepatitis B virus; assay: as §2, with “6” for “9”; assay type: functional; how it was run: as §3
[6] = tested on: Hepatitis B virus; assay: Antiviral activity against Hepatitis B virus infected in human HepG2.2.15 cells assessed as inhibition of extracellular HBV DNA replication at 20 uM supplemented with fresh medium containing compound every 3 days for 9 days measured post-last dose by FQ-PCR analysis relative to control; assay type: functional
How it was run: (§4)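 HepG2.2.15 cultures were treated at 10, 20 or 40 µM for 3, 6 and 9 days. Both intracellular and extracellular HBV DNA levels were then determined and compared with untreated cells.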

[7] = tested on: Hepatitis B virus; assay: Antiviral activity against Hepatitis B virus infected in human HepG2.2.15 cells assessed as inhibition of intracellular HBV DNA replication at 20 uM supplemented with fresh medium containing compound every 3 days for 6 days measured post-last dose by FQ-PCR analysis relative to control; assay type: functional; how it was run: as §4
[8] = tested on: Hepatitis B virus; assay: Antiviral activity against Hepatitis B virus infected in human HepG2.2.15 cells assessed as inhibition of extracellular HBV DNA replication at 20 uM measured on day 3 by FQ-PCR analysis relative to control; assay type: functional; settings: HepG2.2.15, 72 h; how it was run: as §4
[9] = tested on: Hepatitis B virus; assay: Antiviral activity against lamivudine-resistant Hepatitis B virus harboring L180M/M204V mutant infected in human HepG2.2.15 cells assessed as inhibition of intracellular HBV DNA replication at 20 uM measured on day 3 by FQ-PCR analysis relative to control; assay type: functional; settings: HepG2.2.15, 72 h; how it was run: as §3
[10] = tested on: Hepatitis B virus; assay: Antiviral activity against lamivudine-resistant Hepatitis B virus harboring L180M/M204V mutant infected in human HepG2.2.15 cells assessed as inhibition of extracellular HBV DNA replication at 20 uM measured on day 3 by FQ-PCR analysis relative to control; assay type: functional; settings: HepG2.2.15, 72 h; how it was run: as §3
[11] = tested on: Hepatitis B virus; assay: as §2, with “extracellular” for “intracellular”, “6” for “9”; assay type: functional; how it was run: as §3
[12] = tested on: Hepatitis B virus; assay: Antiviral activity against Hepatitis B virus infected in human HepG2.2.15 cells assessed as inhibition of intracellular HBV DNA replication at 20 uM supplemented with fresh medium containing compound every 3 days for 9 days measured post-last dose by FQ-PCR analysis relative to control; assay type: functional; how it was run: as §4
[13] = tested on: Hepatitis B virus; assay: as §2, with “extracellular” for “intracellular”; assay type: functional; how it was run: as §3
[14] = tested on: Hepatitis B virus; assay: Antiviral activity against Hepatitis B virus infected in human HepG2.2.15 cells assessed as inhibition of intracellular HBV DNA replication at 20 uM measured on day 3 by FQ-PCR analysis relative to control; assay type: functional; settings: HepG2.2.15, 72 h; how it was run: as §4
[15] = tested on: Hepatitis B virus; assay: Antiviral activity against Hepatitis B virus infected in human HepG2.2.15 cells assessed as inhibition of extracellular HBV DNA replication at 20 uM supplemented with fresh medium containing compound every 3 days for 6 days measured post-last dose by FQ-PCR analysis relative to control; assay type: functional; how it was run: as §4

Structure (SMILES)	CC50 at 216 h [1]	inhibition (INH) [2]	inhibition (INH) [3]	inhibition (INH) [4]	inhibition (INH) [5]	inhibition (INH) [6]	inhibition (INH) [7]	inhibition at 20 µM [8]	inhibition at 20 µM [9]	inhibition at 20 µM [10]	inhibition (INH) [11]	inhibition (INH) [12]	inhibition (INH) [13]	inhibition at 20 µM [14]	inhibition (INH) [15]
C[C@@]1(F)[C@H](O)[C@@H](CO)O[C@H]1n1nnc2c(Nc3ccccc3)ncnc21	501 µM	14.8%	17.7%	–	–	–	–	–	–	–	–	–	–	–	–
C[C@@]1(F)[C@H](O)[C@@H](CO)O[C@H]1n1nnc2c(=O)[nH]cnc21	> 600 µM	8.5%	7.4%	–	–	–	–	–	–	–	–	–	–	–	–
C[C@@]1(F)[C@H](O)[C@@H](CO)O[C@H]1n1nnc2c(NCc3ccccc3)ncnc21	> 600 µM	8.5%	11.9%	–	–	–	–	–	–	–	–	–	–	–	–
Nc1ccn([C@@H]2CS[C@H](CO)O2)c(=O)n1 [LAMIVUDINE]	–	42.4%	39.6%	11.2%	7.9%	78.6%	69.7%	32.7%	6.3%	4.1%	8.4%	77.9%	19.3%	47.4%	54.1%
